Measurements taken from ChEMBL document CHEMBL3611968, “Reengineered tricyclic anti-cancer agents” (Bioorg Med Chem, 2015).
Calls of active or inactive are those of the source. The rule behind the calls is not given here.

Experiments:
[1] = Clearance in mouse at 1 mg/kg, iv; assay type: ADME, organism-based; conditions: in vivo
[2] = AUCinfinity in mouse at 25 mg/kg, ip; assay type: ADME, organism-based; design: dose 25 mg/kg, time infinity, route intraperitoneal; conditions: in vivo
[3] = AUClast in mouse at 25 mg/kg, ip; assay type: ADME, organism-based; conditions: in vivo
[4] = AUClast in mouse at 25 mg/kg, po; assay type: ADME, organism-based; conditions: in vivo
NCI-H1650 [5] = test: Cytotoxicity against human NCI-H1650 cells assessed as growth inhibition after 48 hrs by MTT assay; assay type: functional; conditions: NCI-H1650, 48 h
Method in brief: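 H1650 cells were exposed to drug for 48 h at five concentrations bracketing 1–40 μM in 10 μM steps, with MTT read-out. GI50 is given only where the data form a sigmoidal dose response.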

[6] = Half life in mouse at 1 mg/kg, iv; assay type: ADME, organism-based; conditions: in vivo
[7] = Bioavailability in mouse at 100 mg/kg, ip administered through DMA/solutol/water; assay type: ADME, organism-based; conditions: in vivo
[8] = Oral bioavailability in mouse at 25 mg/kg; assay type: ADME, organism-based; conditions: in vivo
[9] = Cmax in mouse at 25 mg/kg, po; assay type: ADME, organism-based; design: dose 25 mg/kg, route oral; conditions: in vivo
[10] = Cmax in mouse at 100 mg/kg, po; assay type: ADME, organism-based; design: dose 100 mg/kg, route oral; conditions: in vivo
[11] = Tmax in mouse at 25 mg/kg, ip; assay type: ADME, organism-based; conditions: in vivo
[12] = Tmax in mouse at 100 mg/kg, ip administered through DMA/solutol/water; assay type: ADME, organism-based; conditions: in vivo
[13] = AUClast in mouse at 1 mg/kg, iv; assay type: ADME, organism-based; conditions: in vivo
[14] = Bioavailability in mouse at 25 mg/kg, ip; assay type: ADME, organism-based; conditions: in vivo
[15] = Oral bioavailability in mouse at 100 mg/kg; assay type: ADME, organism-based; conditions: in vivo
[16] = AUCinfinity in mouse at 1 mg/kg, iv; assay type: ADME, organism-based; design: dose 1 mg/kg, time infinity, route intravenous; conditions: in vivo
[17] = AUCinfinity in mouse at 25 mg/kg, po; assay type: ADME, organism-based; design: dose 25 mg/kg, route oral, time infinity; conditions: in vivo
[18] = Tmax in mouse at 25 mg/kg, po; assay type: ADME, organism-based; conditions: in vivo
[19] = AUClast in mouse at 100 mg/kg, po; assay type: ADME, organism-based; conditions: in vivo
[20] = Cmax in mouse at 25 mg/kg, ip; assay type: ADME, organism-based; design: dose 25 mg/kg, route intraperitoneal; conditions: in vivo
[21] = Volume of distribution at steady state in mouse at 1 mg/kg, iv; assay type: ADME, organism-based; conditions: in vivo, read-out: Vdss
[22] = AUClast in mouse at 100 mg/kg, ip administered through DMA/solutol/water; assay type: ADME, organism-based; conditions: in vivo
[23] = Tmax in mouse at 100 mg/kg, po; assay type: ADME, organism-based; conditions: in vivo
[24] = Cmax in mouse at 100 mg/kg, ip administered through DMA/solutol/water; assay type: ADME, organism-based; design: dose 100 mg/kg, route intraperitoneal; conditions: in vivo
[25] = AUCinfinity in mouse at 100 mg/kg, ip administered through DMA/solutol/water; assay type: ADME, organism-based; design: dose 100 mg/kg, route intraperitoneal, time infinity; conditions: in vivo
[26] = Half life in mouse at 1 mg/kg, ip; assay type: ADME, organism-based; conditions: in vivo
[27] = molecular target: D(2) dopamine receptor (Homo sapiens) (UniProt P14416); test: Binding affinity to dopamine D2 receptor (unknown origin) at 0.1 mM by radioligand displacement assay relative to control
[28] = Cmax in mouse at 10 mg/kg, po; assay type: ADME, organism-based; design: dose 10 mg/kg, route oral; conditions: in vivo
[29] = molecular target: T1, D(4) dopamine receptor (Homo sapiens) (UniProt P21917); test: Binding affinity to dopamine D4 receptor (unknown origin) at 0.1 mM by radioligand displacement assay relative to control
T1 sequence (whole entry): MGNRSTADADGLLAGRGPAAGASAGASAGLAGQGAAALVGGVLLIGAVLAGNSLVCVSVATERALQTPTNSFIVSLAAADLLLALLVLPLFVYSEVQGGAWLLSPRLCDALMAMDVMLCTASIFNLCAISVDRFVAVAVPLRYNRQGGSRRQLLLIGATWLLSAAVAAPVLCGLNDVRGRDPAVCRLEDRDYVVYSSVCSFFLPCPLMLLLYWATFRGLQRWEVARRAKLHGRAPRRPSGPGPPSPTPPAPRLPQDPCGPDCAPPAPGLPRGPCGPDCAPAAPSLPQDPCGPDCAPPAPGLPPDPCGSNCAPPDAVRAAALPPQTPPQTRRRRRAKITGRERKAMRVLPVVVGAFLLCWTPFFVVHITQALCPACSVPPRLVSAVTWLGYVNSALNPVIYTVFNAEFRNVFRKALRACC

[30] = molecular target: D(1A) dopamine receptor (Homo sapiens) (UniProt P21728); test: Binding affinity to dopamine D1 receptor (unknown origin) at 1 mM by radioligand displacement assay relative to control
[31] = molecular target: D(2) dopamine receptor (Homo sapiens) (UniProt P14416); test: Binding affinity to dopamine D2 receptor (unknown origin) at 1 mM by radioligand displacement assay relative to control
[32] = molecular target: D(3) dopamine receptor (Homo sapiens) (UniProt P35462); test: Binding affinity to dopamine D3 receptor (unknown origin) at 1 mM by radioligand displacement assay relative to control
[33] = AUClast in mouse at 10 mg/kg, po; assay type: ADME, organism-based; conditions: in vivo
NCI-H1650 [34] = test: Cell cycle arrest in human NCI-H1650 cells assessed as accumulation at sub-G1 phase by propidium iodide staining-based flow cytometric analysis; assay type: functional
[35] = molecular target: D(1B) dopamine receptor (Homo sapiens) (UniProt P21918); test: Binding affinity to dopamine D5 receptor (unknown origin) at 0.1 mM by radioligand displacement assay relative to control
[36] = Bioavailability in mouse at 10 mg/kg, ip; assay type: ADME, organism-based; conditions: in vivo
[37] = Cmax in mouse at 10 mg/kg, ip; assay type: ADME, organism-based; design: dose 10 mg/kg, route intraperitoneal; conditions: in vivo
[38] = Half life in mouse at 10 mg/kg, po; assay type: ADME, organism-based; conditions: in vivo
[39] = AUCinfinity in mouse at 1 mg/kg, ip; assay type: ADME, organism-based; design: time infinity, route intraperitoneal; conditions: in vivo
[40] = Initial drug concentration in mouse at 1 mg/kg, iv; assay type: ADME, organism-based; conditions: in vivo
[41] = Oral bioavailability in mouse at 10 mg/kg; assay type: ADME, organism-based; conditions: in vivo
[42] = Tmax in mouse at 10 mg/kg, po; assay type: ADME, organism-based; conditions: in vivo
Mus musculus = test: Toxicity in mouse assessed as induction of lethargy at 10 mg/kg relative to control; assay type: organism-based; conditions: in vivo
NCI-H1650 [43] = test: Cytotoxicity against human NCI-H1650 cells assessed as reduction of colony formation at 20 to 40 uM after 7 days by crystal violet staining; assay type: functional, cell-based
[44] = Tmax in mouse at 10 mg/kg, ip; assay type: ADME, organism-based; conditions: in vivo
[45] = molecular target: D(1A) dopamine receptor (Homo sapiens) (UniProt P21728); test: Binding affinity to dopamine D1 receptor (unknown origin) at 0.1 mM by radioligand displacement assay relative to control
[46] = AUCinfinity in mouse at 10 mg/kg, po; assay type: ADME, organism-based; design: dose 10 mg/kg, time infinity, route oral; conditions: in vivo
[47] = molecular target: D(3) dopamine receptor (Homo sapiens) (UniProt P35462); test: Binding affinity to dopamine D3 receptor (unknown origin) at 0.1 mM by radioligand displacement assay relative to control
[48] = AUClast in mouse at 10 mg/kg, ip; assay type: ADME, organism-based; conditions: in vivo

D(1B) dopamine receptor (Homo sapiens), sequence (P21918 whole entry): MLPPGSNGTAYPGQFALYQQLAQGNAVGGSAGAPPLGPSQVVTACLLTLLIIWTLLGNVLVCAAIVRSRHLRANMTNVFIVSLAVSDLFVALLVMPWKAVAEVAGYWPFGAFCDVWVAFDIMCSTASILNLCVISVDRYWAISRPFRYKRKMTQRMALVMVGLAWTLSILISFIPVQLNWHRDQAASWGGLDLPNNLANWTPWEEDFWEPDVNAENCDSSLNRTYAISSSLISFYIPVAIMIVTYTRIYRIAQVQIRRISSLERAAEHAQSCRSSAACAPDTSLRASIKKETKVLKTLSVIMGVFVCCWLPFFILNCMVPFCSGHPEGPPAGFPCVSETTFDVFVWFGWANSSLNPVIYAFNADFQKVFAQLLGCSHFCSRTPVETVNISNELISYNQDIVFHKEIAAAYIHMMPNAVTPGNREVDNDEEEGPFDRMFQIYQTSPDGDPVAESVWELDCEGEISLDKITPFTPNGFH
D(3) dopamine receptor (Homo sapiens), sequence (P35462 whole entry): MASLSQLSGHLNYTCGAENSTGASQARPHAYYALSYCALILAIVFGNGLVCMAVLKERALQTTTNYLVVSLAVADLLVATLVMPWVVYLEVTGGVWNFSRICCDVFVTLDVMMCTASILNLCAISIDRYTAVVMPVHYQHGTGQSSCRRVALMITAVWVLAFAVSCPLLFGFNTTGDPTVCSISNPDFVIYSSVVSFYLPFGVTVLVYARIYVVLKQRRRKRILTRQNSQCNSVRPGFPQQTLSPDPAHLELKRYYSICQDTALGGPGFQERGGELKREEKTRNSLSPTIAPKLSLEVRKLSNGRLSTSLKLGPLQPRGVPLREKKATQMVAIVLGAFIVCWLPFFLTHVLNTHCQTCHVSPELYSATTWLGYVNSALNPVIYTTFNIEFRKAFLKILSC
D(2) dopamine receptor (Homo sapiens), sequence (P14416 whole entry): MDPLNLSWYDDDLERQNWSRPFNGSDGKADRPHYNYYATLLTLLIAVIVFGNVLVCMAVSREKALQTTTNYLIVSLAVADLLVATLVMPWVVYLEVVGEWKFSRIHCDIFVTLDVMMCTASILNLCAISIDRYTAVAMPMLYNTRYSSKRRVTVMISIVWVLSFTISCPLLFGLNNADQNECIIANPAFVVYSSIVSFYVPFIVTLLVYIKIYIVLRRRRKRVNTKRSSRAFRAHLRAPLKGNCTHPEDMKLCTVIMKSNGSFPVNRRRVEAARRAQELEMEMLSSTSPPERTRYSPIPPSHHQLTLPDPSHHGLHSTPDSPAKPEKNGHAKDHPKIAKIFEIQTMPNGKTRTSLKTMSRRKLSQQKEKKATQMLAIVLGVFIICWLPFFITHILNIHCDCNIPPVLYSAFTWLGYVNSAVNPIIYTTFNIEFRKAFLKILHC
D(1A) dopamine receptor (Homo sapiens), sequence (P21728 whole entry): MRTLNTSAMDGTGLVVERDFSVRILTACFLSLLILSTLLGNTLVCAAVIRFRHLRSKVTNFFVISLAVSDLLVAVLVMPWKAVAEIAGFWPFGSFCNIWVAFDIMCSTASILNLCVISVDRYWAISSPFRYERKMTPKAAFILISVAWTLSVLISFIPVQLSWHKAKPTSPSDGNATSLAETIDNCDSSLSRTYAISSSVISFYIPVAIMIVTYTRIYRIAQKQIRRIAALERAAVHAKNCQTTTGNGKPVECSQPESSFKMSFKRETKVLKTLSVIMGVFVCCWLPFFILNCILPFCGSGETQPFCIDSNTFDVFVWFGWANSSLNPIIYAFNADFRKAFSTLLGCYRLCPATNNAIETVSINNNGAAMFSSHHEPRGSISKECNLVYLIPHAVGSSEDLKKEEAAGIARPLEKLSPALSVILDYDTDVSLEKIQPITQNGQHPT

Row | clearance [1] | half-life [6] | AUC(0-t) [13] | AUC(0-inf) [16] | Vd [21] | half-life [26] | inhibition [27] | Cmax [28] | inhibition [29] | inhibition [30] | inhibition [31] | AUC(0-t) [33] | inhibition [35] | bioavailability [36] | Cmax [37] | half-life [38] | AUC(0-inf) [39] | inhibition [45] | Compound | GI50 (NCI-H1650 [5]) | Activity (NCI-H1650 [34]) | also measured
1 | 44 mL/min/kg | 0.81 h | 370 ng·h/mL | 376 ng·h/mL | 1.61 L/kg |  |  |  |  |  |  |  |  |  |  |  |  |  | O=S(=O)(NC[C@H](O)CN1c2ccccc2CCc2ccccc21)c1ccc(OC(F)(F)F)cc1 | 15 µM |  | AUC(0-inf) [2]: 5790 ng·h/mL; AUC(0-t) [3]: 5700 ng·h/mL; AUC(0-t) [4]: 3300 ng·h/mL; bioavailability [7]: 94%; bioavailability [8]: 36%; Cmax [9]: 1310 ng/mL; Cmax [10]: 4880 ng/mL; Tmax [11]: 1 h; Tmax [12]: 1 h; bioavailability [14]: 62%; bioavailability [15]: 50%; AUC(0-inf) [17]: 3460 ng·h/mL; Tmax [18]: 1 h; AUC(0-t) [19]: 18500 ng·h/mL; Cmax [20]: 2240 ng/mL; AUC(0-t) [22]: 34700 ng·h/mL; Tmax [23]: 2 h; Cmax [24]: 6490 ng/mL; AUC(0-inf) [25]: 34700 ng·h/mL
2 | 52.5 mL/min/kg |  | 310 ng·h/mL | 317 ng·h/mL | 1.76 L/kg | 2.87 h | < 5% | 349 ng/mL | < 5% | 14% | 21% | 489 ng·h/mL | < 10% | 46.6% | 859 ng/mL | 1.19 h | 1450 ng·h/mL | < 5% | COC(=O)NCCCN1c2ccccc2Sc2ccc(Cl)cc21 | > 40 µM | Dose-dependent effect | inhibition [32]: 22%; C0 [40]: 1200 ng/mL; bioavailability [41]: 15.8%; Tmax [42]: 0.5 h; Activity (Mus musculus): Non-toxic; Activity (NCI-H1650 [43]): Active; Tmax [44]: 0.25 h; AUC(0-inf) [46]: 498 ng·h/mL; inhibition [47]: < 5%; AUC(0-t) [48]: 1450 ng·h/mL
3 | 11.1 mL/min/kg | 1.36 h | 1480 ng·h/mL | 1500 ng·h/mL | 0.72 L/kg | 4.35 h |  | 834 ng/mL |  | 12% | 14% | 2500 ng·h/mL | < 10% | 50.2% | 2250 ng/mL | 3.14 h | 7570 ng·h/mL | < 5% | Cc1ccc(S(=O)(=O)NCCCN2c3ccccc3Sc3ccc(Cl)cc32)cc1 | > 40 µM | Dose-dependent effect | C0 [40]: 2970 ng/mL; bioavailability [41]: 16.9%; Tmax [42]: 0.5 h; Activity (Mus musculus): Non-toxic; Activity (NCI-H1650 [43]): Active; Tmax [44]: 1 h; AUC(0-inf) [46]: 2510 ng·h/mL; AUC(0-t) [48]: 7440 ng·h/mL
4 |  |  |  |  |  |  | < 5% |  | < 5% |  |  |  | < 10% |  |  |  |  | < 5% | COC(=O)NCCCN1c2ccccc2CCc2ccc(Cl)cc21 | > 40 µM |  | inhibition [47]: < 5%
